Results published in ChEMBL document CHEMBL1143237, “Sulfonamide-1,2,4-triazole derivatives as antifungal and antibacterial agents: synthesis, biological evaluation, lipophilicity, and conformational studies” (Bioorg Med Chem, 2008).
Values after ≈ are worked out from the molar mass of the structure shown.

Legend:
[1] = Partition coefficient, log P of the compound; assay type: physicochemical; details: octanol/water
Method in brief: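 Calculated, not measured: AlogP, IAlogP, ClogP, Cosmo logP, mlogP, Kowwin and XlogP were computed and averaged.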

Enterobacter cloacae = assay: Antibacterial activity against Enterobacter cloacae after 24 hrs by microdilution test; assay type: functional
Method in brief: (§1)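 Broth microdilution in LB medium in 96-well plates. Inoculum 1.0 × 10⁴ CFU per well, from a suspension set to 1.0 × 10⁵ CFU/ml in sterile saline. Compounds at […] µg/ml. Incubation 24 h at 28 °C. MIC is the lowest concentration with no visible growth under a binocular microscope. MBC by subculturing 2 µl into fresh broth for a further 72 h. OD540 read against blank. DMSO negative control.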

Salmonella enteritidis = assay: Antibacterial activity against Salmonella enteritidis ATCC 13076 after 24 hrs by microdilution test; assay type: functional, Salmonella enterica subsp. enterica serovar Enteritidis; details: Salmonella enterica, ATCC 13076, 24 h; method in brief: as §1
Salmonella typhimurium = assay: Antibacterial activity against Salmonella Typhimurium ATCC 13311 after 24 hrs by microdilution test; assay type: functional, Salmonella enterica subsp. enterica serovar Typhimurium; details: Salmonella enterica, ATCC 13311, 24 h; method in brief: as §1
[2] = system: Staphylococcus epidermidis; assay: Antibacterial activity against Staphylococcus epidermidis ATCC 12228 after 24 hrs by microdilution test; assay type: functional; details: ATCC 12228, 24 h; method in brief: as §1
Micrococcus luteus = assay: Antibacterial activity against Micrococcus flavus ATCC 10240 after 24 hrs by microdilution test; assay type: functional; details: ATCC 10240, 24 h; method in brief: as §1
Escherichia coli = assay: Antibacterial activity against Escherichia coli ATCC 35210 after 24 hrs by microdilution test; assay type: functional; details: ATCC 35210, 24 h; method in brief: as §1
Aspergillus flavus = assay: Antifungal activity against Aspergillus flavus ATCC 9643 after 72 hrs by microdilution test; assay type: functional; details: ATCC 9643, 72 h
Method in brief: (§2)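 Modified microdilution in malt broth. Spores were washed from malt agar with sterile 0.85% saline containing 0.1% Tween 80 and adjusted to about 1.0 × 10⁵ per well. Compounds were dissolved in DMSO and tested at […] µg/ml. Incubation 72 h at 28 °C. MIC is the lowest concentration with no visible growth under a binocular microscope. MFC by 2 µl subculture and a further 72 h at 28 °C.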

Trichoderma viride = assay: Antifungal activity against Trichoderma viride IAM 5061 after 72 hrs by microdilution test; assay type: functional; method in brief: as §2
Talaromyces funiculosus = assay: Antifungal activity against Penicillium funiculosum ATCC 36839 after 72 hrs by microdilution test; assay type: functional; details: ATCC 36839, 72 h; method in brief: as §2
Aspergillus versicolor = assay: Antifungal activity against Aspergillus versicolor ATCC 11730 after 72 hrs by microdilution test; assay type: functional; details: ATCC 11730, 72 h; method in brief: as §2
Aspergillus ochraceus = assay: Antifungal activity against Aspergillus ochraceus ATCC 12066 after 72 hrs by microdilution test; assay type: functional; details: ATCC 12066, 72 h; method in brief: as §2
Aspergillus niger = assay: Antifungal activity against Aspergillus niger ATCC 6275 after 72 hrs by microdilution test; assay type: functional; details: ATCC 6275, 72 h; method in brief: as §2
Bacillus cereus = assay: Antibacterial activity against Bacillus cereus ATCC 10907 after 24 hrs by microdilution test; details: ATCC 10907, 24 h

Structure (SMILES)	logP [1]	MIC (Enterobacter cloacae)	MIC (Salmonella enteritidis)	MIC (Salmonella typhimurium)	MIC [2]	MIC (Micrococcus luteus)	MIC (Escherichia coli)	MIC (Aspergillus flavus)	MIC (Trichoderma viride)	MIC (Bacillus cereus)	MBC (Enterobacter cloacae)	MBC (Salmonella enteritidis)	MBC (Salmonella typhimurium)	MBC [2]	MBC (Micrococcus luteus)	MBC (Escherichia coli)	MFC (Aspergillus flavus)	MFC (Trichoderma viride)	MFC (Talaromyces funiculosus)	MBC (Bacillus cereus)	other results
O=C(N[C@H](CO)[C@H](O)c1ccc([N+](=O)[O-])cc1)C(Cl)Cl [CHLORAMPHENICOL]		150 µg/mL (≈ 464 µM)	150 µg/mL (≈ 464 µM)	150 µg/mL (≈ 464 µM)	100 µg/mL (≈ 309 µM)	150 µg/mL (≈ 464 µM)	250 µg/mL (≈ 774 µM)			150 µg/mL (≈ 464 µM)	200 µg/mL (≈ 619 µM)	200 µg/mL (≈ 619 µM)	200 µg/mL (≈ 619 µM)	100 µg/mL (≈ 309 µM)	200 µg/mL (≈ 619 µM)	250 µg/mL (≈ 774 µM)				200 µg/mL (≈ 619 µM)	
COc1cc(Cc2n[nH]c(=S)n2-c2ccc(Cl)cc2)c(S(=O)(=O)N2CCCC2)cc1OC	2.11	100 µg/mL (≈ 202 µM)	150 µg/mL (≈ 303 µM)	150 µg/mL (≈ 303 µM)	150 µg/mL (≈ 303 µM)	150 µg/mL (≈ 303 µM)	150 µg/mL (≈ 303 µM)	100 µg/mL (≈ 202 µM)	150 µg/mL (≈ 303 µM)	150 µg/mL (≈ 303 µM)	100 µg/mL (≈ 202 µM)	150 µg/mL (≈ 303 µM)	150 µg/mL (≈ 303 µM)	150 µg/mL (≈ 303 µM)	150 µg/mL (≈ 303 µM)	150 µg/mL (≈ 303 µM)	150 µg/mL (≈ 303 µM)	150 µg/mL (≈ 303 µM)	150 µg/mL (≈ 303 µM)	150 µg/mL (≈ 303 µM)	MIC (Talaromyces funiculosus): 100 µg/mL (≈ 202 µM); MFC (Aspergillus versicolor): 150 µg/mL (≈ 303 µM); MIC (Aspergillus versicolor): 100 µg/mL (≈ 202 µM); MFC (Aspergillus ochraceus): 150 µg/mL (≈ 303 µM); MIC (Aspergillus ochraceus): 100 µg/mL (≈ 202 µM); MFC (Aspergillus niger): 150 µg/mL (≈ 303 µM); MIC (Aspergillus niger): 150 µg/mL (≈ 303 µM)
COc1cc(Cc2n[nH]c(=S)n2-c2ccccc2)c(S(=O)(=O)N(C)C)cc1OC	1.72	100 µg/mL (≈ 230 µM)	150 µg/mL (≈ 345 µM)	100 µg/mL (≈ 230 µM)	150 µg/mL (≈ 345 µM)	150 µg/mL (≈ 345 µM)	100 µg/mL (≈ 230 µM)	50 µg/mL (≈ 115 µM)	50 µg/mL (≈ 115 µM)	150 µg/mL (≈ 345 µM)	100 µg/mL (≈ 230 µM)	150 µg/mL (≈ 345 µM)	150 µg/mL (≈ 345 µM)	150 µg/mL (≈ 345 µM)	150 µg/mL (≈ 345 µM)	150 µg/mL (≈ 345 µM)	100 µg/mL (≈ 230 µM)	100 µg/mL (≈ 230 µM)	100 µg/mL (≈ 230 µM)	150 µg/mL (≈ 345 µM)	MIC (Talaromyces funiculosus): 100 µg/mL (≈ 230 µM); MFC (Aspergillus versicolor): 150 µg/mL (≈ 345 µM); MIC (Aspergillus versicolor): 100 µg/mL (≈ 230 µM); MFC (Aspergillus ochraceus): 150 µg/mL (≈ 345 µM); MIC (Aspergillus ochraceus): 100 µg/mL (≈ 230 µM); MFC (Aspergillus niger): 150 µg/mL (≈ 345 µM); MIC (Aspergillus niger): 100 µg/mL (≈ 230 µM)
CCN(CC)S(=O)(=O)c1cc(OC)c(OC)cc1Cc1n[nH]c(=S)n1-c1ccccc1	2.48	100 µg/mL (≈ 216 µM)	150 µg/mL (≈ 324 µM)	150 µg/mL (≈ 324 µM)	150 µg/mL (≈ 324 µM)	150 µg/mL (≈ 324 µM)	100 µg/mL (≈ 216 µM)	100 µg/mL (≈ 216 µM)	50 µg/mL (≈ 108 µM)	150 µg/mL (≈ 324 µM)	100 µg/mL (≈ 216 µM)	150 µg/mL (≈ 324 µM)	150 µg/mL (≈ 324 µM)	150 µg/mL (≈ 324 µM)	150 µg/mL (≈ 324 µM)	150 µg/mL (≈ 324 µM)	150 µg/mL (≈ 324 µM)	100 µg/mL (≈ 216 µM)	150 µg/mL (≈ 324 µM)	150 µg/mL (≈ 324 µM)	MIC (Talaromyces funiculosus): 100 µg/mL (≈ 216 µM); MFC (Aspergillus versicolor): 150 µg/mL (≈ 324 µM); MIC (Aspergillus versicolor): 100 µg/mL (≈ 216 µM); MFC (Aspergillus ochraceus): 150 µg/mL (≈ 324 µM); MIC (Aspergillus ochraceus): 100 µg/mL (≈ 216 µM); MFC (Aspergillus niger): 150 µg/mL (≈ 324 µM); MIC (Aspergillus niger): 100 µg/mL (≈ 216 µM)

Now from value to molecule, other results behind:

logP [1]	MIC (Enterobacter cloacae)	MIC (Salmonella enteritidis)	MIC (Salmonella typhimurium)	MIC [2]	MIC (Micrococcus luteus)	MIC (Escherichia coli)	MIC (Aspergillus flavus)	MIC (Trichoderma viride)	MIC (Bacillus cereus)	Structure (SMILES)	MBC (Enterobacter cloacae)	MBC (Salmonella enteritidis)	MBC (Salmonella typhimurium)	MBC [2]	MBC (Micrococcus luteus)	MBC (Escherichia coli)	MFC (Aspergillus flavus)	MFC (Trichoderma viride)	MFC (Talaromyces funiculosus)	MBC (Bacillus cereus)	other results
1.57	100 µg/mL (≈ 210 µM)	150 µg/mL (≈ 315 µM)	150 µg/mL (≈ 315 µM)	150 µg/mL (≈ 315 µM)	150 µg/mL (≈ 315 µM)	100 µg/mL (≈ 210 µM)	100 µg/mL (≈ 210 µM)	100 µg/mL (≈ 210 µM)	150 µg/mL (≈ 315 µM)	COc1cc(Cc2n[nH]c(=S)n2-c2ccccc2)c(S(=O)(=O)N2CCOCC2)cc1OC	100 µg/mL (≈ 210 µM)	150 µg/mL (≈ 315 µM)	150 µg/mL (≈ 315 µM)	150 µg/mL (≈ 315 µM)	150 µg/mL (≈ 315 µM)	150 µg/mL (≈ 315 µM)	150 µg/mL (≈ 315 µM)	150 µg/mL (≈ 315 µM)	150 µg/mL (≈ 315 µM)	150 µg/mL (≈ 315 µM)	MIC (Talaromyces funiculosus): 100 µg/mL (≈ 210 µM); MFC (Aspergillus versicolor): 150 µg/mL (≈ 315 µM); MIC (Aspergillus versicolor): 100 µg/mL (≈ 210 µM); MFC (Aspergillus ochraceus): 150 µg/mL (≈ 315 µM); MIC (Aspergillus ochraceus): 100 µg/mL (≈ 210 µM); MFC (Aspergillus niger): 150 µg/mL (≈ 315 µM); MIC (Aspergillus niger): 150 µg/mL (≈ 315 µM)
3.31	100 µg/mL (≈ 196 µM)	150 µg/mL (≈ 295 µM)	100 µg/mL (≈ 196 µM)	150 µg/mL (≈ 295 µM)	150 µg/mL (≈ 295 µM)	100 µg/mL (≈ 196 µM)	100 µg/mL (≈ 196 µM)	100 µg/mL (≈ 196 µM)	150 µg/mL (≈ 295 µM)	COc1cc(Cc2n[nH]c(=S)n2-c2ccc(Cl)cc2)c(S(=O)(=O)N2CCCCC2)cc1OC	100 µg/mL (≈ 196 µM)	150 µg/mL (≈ 295 µM)	150 µg/mL (≈ 295 µM)	150 µg/mL (≈ 295 µM)	150 µg/mL (≈ 295 µM)	150 µg/mL (≈ 295 µM)	150 µg/mL (≈ 295 µM)	150 µg/mL (≈ 295 µM)	150 µg/mL (≈ 295 µM)	150 µg/mL (≈ 295 µM)	MIC (Talaromyces funiculosus): 100 µg/mL (≈ 196 µM); MFC (Aspergillus versicolor): 150 µg/mL (≈ 295 µM); MIC (Aspergillus versicolor): 100 µg/mL (≈ 196 µM); MFC (Aspergillus ochraceus): 150 µg/mL (≈ 295 µM); MIC (Aspergillus ochraceus): 100 µg/mL (≈ 196 µM); MFC (Aspergillus niger): 150 µg/mL (≈ 295 µM); MIC (Aspergillus niger): 100 µg/mL (≈ 196 µM)
